The source made the active and inactive calls. The calls are words filed in the database; no cut-off is given here.
How the values were obtained:
[1] = target: Replicase polyprotein 1ab (Severe acute respiratory syndrome coronavirus 2, UniProt P0DTD1); assay: Inhibition of N7-MTase activity of SARS-CoV-2 N-terminus hexahistidine tag nsp14 expressed in Escherichia coli C2566 using [3H]SAM as substrate incubated for 30 mins in presence of mGpppAC4 synthetic RNA by radioactive filter binding assay
[2] = target: Replicase polyprotein 1ab (Severe acute respiratory syndrome coronavirus 2) (UniProt P0DTD1); assay: Inhibition of N7-MTase activity of SARS-CoV-2 N-terminus hexahistidine tag nsp14 expressed in Escherichia coli C2566 at 5 uM using [3H]SAM as substrate incubated for 30 mins in presence of mGpppAC4 synthetic RNA by filter binding assay relative to control
[3] = tested on: Severe acute respiratory syndrome coronavirus 2; assay: Binding affinity to SARS-CoV N-terminus hexahistidine tag nsp14 expressed in Escherichia coli C2566 assessed as shift in melting temperature at >2 uM by SYPRO orange dye based thermal shift assay
[4] = target: Replicase polyprotein 1ab (Severe acute respiratory syndrome coronavirus 2) (UniProt P0DTD1); assay: Binding affinity to SARS-CoV-2 N-terminus hexahistidine tag nsp14 expressed in Escherichia coli C2566 assessed as change in melting temperature at 0.5 mM by SYPRO orange dye based thermal shift assay
How it was run: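 nsp14 (freshly purified, 5 μM, in 20 mM Hepes pH 7.5, 150 mM NaCl, ≤5% DMSO) incubated with compound from 500 μM down to 8.4 nM (3-fold serial dilution) plus Sypro Orange 0.00056×. Melt ramp 1 °C per minute, 25–95 °C. Tm from Boltzmann fit; ΔTm taken against DMSO control. Duplicates; Kd from inflection of ΔTm versus concentration.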

[5] = Inhibition of N7-MTase activity of SARS-CoV N-terminus hexahistidine tag nsp14 expressed in Escherichia coli C2566 using [3H]SAM as substrate incubated for 30 mins in presence of mGpppAC4 synthetic RNA by radioactive filter binding assay; set-up: species or system Severe acute respiratory syndrome-related coronavirus
[6] = Selectivity index, ratio of IC50 for human RNA N7-MTase to IC50 for SARS-CoV-2 nsp14 N7-MTase activity using [3H]SAM as substrate incubated for 30 mins in presence of mGpppAC4 synthetic RNA by radioactive filter binding assay
[7] = target: Replicase polyprotein 1ab (Severe acute respiratory syndrome coronavirus 2) (UniProt P0DTD1); assay: Inhibition of N7-MTase activity of SARS-CoV-2 N-terminus hexahistidine tag nsp14 expressed in Escherichia coli C2566 assessed as fold change using [3H]SAM as substrate incubated for 30 mins in presence of mGpppAC4 synthetic RNA by radioactive filter binding assay
[8] = Inhibition of human RNA N7-MTase expressed in Escherichia coli measured using [3H]SAM as substrate incubated for 30 mins in presence of mGpppAC4 synthetic RNA by radioactive filter binding assay
Homo sapiens = organism: Homo sapiens; assay: Inhibition of human RNA N7-MTase expressed in Escherichia coli measured upto 50 uM using [3H]SAM as substrate incubated for 30 mins in presence of mGpppAC4 synthetic RNA by radioactive filter binding assay; conditions: DDE = dose-dependent effect

Structure (SMILES)	IC50 [1]	inhibition [2]	also measured
N#Cc1cccc(S(=O)(=O)NC[C@H]2O[C@@H](n3cnc4c(N)ncnc43)[C@H](O)[C@@H]2O)c1	5300 nM	80%	–
CCN(C[C@H]1O[C@@H](n2cnc3c(N)ncnc32)[C@H](O)[C@@H]1O)S(=O)(=O)c1cccc(C#N)c1	960 nM	65%	–
COc1ccc(S(=O)(=O)NC[C@H]2O[C@@H](n3cnc4c(N)ncnc43)[C@H](O)[C@@H]2O)cc1C#N	514 nM	100%	–
COc1ccc(S(=O)(=O)N(CCCCNc2cccc3ccccc23)C[C@H]2O[C@@H](n3cnc4c(N)ncnc43)[C@H](O)[C@@H]2O)cc1[N+](=O)[O-]	30 nM	100%	Activity [3]: Active; ΔTm [4]: 11 °C
CCN(C[C@H]1O[C@@H](n2cnc3c(N)ncnc32)[C@H](O)[C@@H]1O)S(=O)(=O)c1ccc(Br)c([N+](=O)[O-])c1	80 nM	100%	–
Cc1ccc(S(=O)(=O)NC[C@H]2O[C@@H](n3cnc4c(N)ncnc43)[C@H](O)[C@@H]2O)cc1[N+](=O)[O-]	342 nM	100%	–
Nc1ncnc2c1ncn2[C@@H]1O[C@H](CNS(=O)(=O)c2ccc(Br)c([N+](=O)[O-])c2)[C@@H](O)[C@H]1O	2900 nM	85%	–
Nc1ncnc2c1ncn2[C@@H]1O[C@H](CNS(=O)(=O)c2cccc([N+](=O)[O-])c2)[C@@H](O)[C@H]1O	3590 nM	80%	–
COc1ccc(S(=O)(=O)NC[C@H]2O[C@@H](n3cnc4c(N)ncnc43)[C@H](O)[C@@H]2O)cc1[N+](=O)[O-]	146 nM	90%	–
Nc1ncnc2c1ncn2[C@@H]1O[C@H](CNS(=O)(=O)c2ccc(C(F)(F)F)cc2[N+](=O)[O-])[C@@H](O)[C@H]1O	3500 nM	60%	IC50 [5]: 3300 nM
CCN(C[C@H]1O[C@@H](n2cnc3c(N)ncnc32)[C@H](O)[C@@H]1O)S(=O)(=O)c1ccc(C)c([N+](=O)[O-])c1	38 nM	100%	–
CCOC(=O)CCCCN(C[C@H]1O[C@@H](n2cnc3c(N)ncnc32)[C@H](O)[C@@H]1O)S(=O)(=O)c1ccc(OC)c([N+](=O)[O-])c1	114 nM	100%	–
Nc1ncnc2c1ncn2[C@@H]1O[C@H](CNS(=O)(=O)c2ccc([N+](=O)[O-])cc2Cl)[C@@H](O)[C@H]1O	–	21%	–
Nc1ncnc2c1ncn2[C@@H]1O[C@H](CNS(=O)(=O)c2ccc(Cl)cc2)[C@@H](O)[C@H]1O	13000 nM	25%	–
Nc1ncnc2c1ncn2[C@@H]1O[C@H](CNS(=O)(=O)c2cccc([N+](=O)[O-])c2Cl)[C@@H](O)[C@H]1O	2100 nM	75%	IC50 [5]: 1400 nM
N#Cc1cc(S(=O)(=O)NC[C@H]2O[C@@H](n3cnc4c(N)ncnc43)[C@H](O)[C@@H]2O)ccc1Cl	1010 nM	100%	–
CCN(C[C@H]1O[C@@H](n2cnc3c(N)ncnc32)[C@H](O)[C@@H]1O)S(=O)(=O)c1cccc(Cl)c1	442 nM	65%	–

Structure (SMILES)	IC50 [1]	inhibition [2]	also measured
CCN(C[C@H]1O[C@@H](n2cnc3c(N)ncnc32)[C@H](O)[C@@H]1O)S(=O)(=O)c1ccc(OC)c([N+](=O)[O-])c1	44 nM	100%	–
CCN(C[C@H]1O[C@@H](n2cnc3c(N)ncnc32)[C@H](O)[C@@H]1O)S(=O)(=O)c1ccc(OC)c(C#N)c1	19 nM	100%	Activity [3]: Active; ΔTm [4]: 11 °C; Ratio IC50 [6]: > 2000; fold change (FC) [7]: 2000; IC50 [8]: 52800 nM; inhibition (Homo sapiens): Dde
COc1ccc(S(=O)(=O)N(CCCCOC(C)=O)C[C@H]2O[C@@H](n3cnc4c(N)ncnc43)[C@H](O)[C@@H]2O)cc1[N+](=O)[O-]	80 nM	100%	–
CCN(C[C@H]1O[C@@H](n2cnc3c(N)ncnc32)[C@H](O)[C@@H]1O)S(=O)(=O)c1ccc(C)c(Cl)c1	56 nM	95%	Activity [3]: Active; ΔTm [4]: 11 °C
CCN(C[C@H]1O[C@@H](n2cnc3c(N)ncnc32)[C@H](O)[C@@H]1O)S(=O)(=O)c1ccc(C(F)(F)F)cc1[N+](=O)[O-]	5000 nM	84%	–
Nc1ncnc2c1ncn2[C@@H]1O[C@H](CNS(=O)(=O)c2ccc(F)c([N+](=O)[O-])c2)[C@@H](O)[C@H]1O	4400 nM	87%	–
Nc1ncnc2c1ncn2[C@@H]1O[C@H](CNS(=O)(=O)c2ccc([N+](=O)[O-])cc2)[C@@H](O)[C@H]1O	14100 nM	25%	IC50 [5]: 7600 nM
Nc1ncnc2c1ncn2[C@@H]1O[C@H](CNS(=O)(=O)c2cccc(Cl)c2)[C@@H](O)[C@H]1O	–	20%	–
CCN(C[C@H]1O[C@@H](n2cnc3c(N)ncnc32)[C@H](O)[C@@H]1O)S(=O)(=O)c1ccc(Cl)c(Cl)c1	100 nM	100%	–
Cc1ccc(S(=O)(=O)NC[C@H]2O[C@@H](n3cnc4c(N)ncnc43)[C@H](O)[C@@H]2O)cc1Cl	344 nM	90%	–
Nc1ncnc2c1ncn2[C@@H]1O[C@H](CNS(=O)(=O)c2ccc(Cl)c(Cl)c2)[C@@H](O)[C@H]1O	482 nM	87%	–
CCN(C[C@H]1O[C@@H](n2cnc3c(N)ncnc32)[C@H](O)[C@@H]1O)S(=O)(=O)c1cccc([N+](=O)[O-])c1	516 nM	75%	–
COc1cc([N+](=O)[O-])ccc1S(=O)(=O)NC[C@H]1O[C@@H](n2cnc3c(N)ncnc32)[C@H](O)[C@@H]1O	5100 nM	77%	IC50 [5]: 25000 nM
N#Cc1cc(S(=O)(=O)NC[C@H]2O[C@@H](n3cnc4c(N)ncnc43)[C@H](O)[C@@H]2O)ccc1F	899 nM	90%	–
COc1ccc(S(=O)(=O)NC[C@H]2O[C@@H](n3cnc4c(N)ncnc43)[C@H](O)[C@@H]2O)c([N+](=O)[O-])c1	1400 nM	70%	IC50 [5]: 2600 nM
CCc1ccc(S(=O)(=O)NC[C@H]2O[C@@H](n3cnc4c(N)ncnc43)[C@H](O)[C@@H]2O)cc1[N+](=O)[O-]	244 nM	98%	–

— ChEMBL document CHEMBL5154878, “Potent Inhibition of SARS-CoV-2 nsp14 N7-Methyltransferase by Sulfonamide-Based Bisubstrate Analogues” (J Med Chem, 2022)
